Test results taken from ChEMBL document CHEMBL1938272 (Bioorg Med Chem, 2012).

Experiments:
[1] = test system: MCF7; test: Antiproliferative activity against human MCF7 cells after 72 hrs by SRB assay; assay type: functional, cell-based; conditions: MCF7, 72 h
Procedure, shortened: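 MCF-7 breast cancer cells exposed to serially diluted compounds (DMSO) for 72 h at 37 °C in CO2 incubator; fixed with 10% trichloroacetic acid, stained with 0.4% SRB, OD read at 515 nm. Zero-day control of 1 × 10^4 cells per well processed after 30 min. Survival = (OD test − OD zero-day)/(OD control − OD zero-day) × 100; IC50 from survival.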

[2] = test system: Radical scavenging activity; test: Antioxidant activity assessed as DPPH free radical scavenging activity at 400 uM after 30 mins by spectrophotometry; assay type: functional
[3] = molecular target: T1, Aromatase (Homo sapiens, UniProt P11511)
T1 sequence (P11511 whole entry): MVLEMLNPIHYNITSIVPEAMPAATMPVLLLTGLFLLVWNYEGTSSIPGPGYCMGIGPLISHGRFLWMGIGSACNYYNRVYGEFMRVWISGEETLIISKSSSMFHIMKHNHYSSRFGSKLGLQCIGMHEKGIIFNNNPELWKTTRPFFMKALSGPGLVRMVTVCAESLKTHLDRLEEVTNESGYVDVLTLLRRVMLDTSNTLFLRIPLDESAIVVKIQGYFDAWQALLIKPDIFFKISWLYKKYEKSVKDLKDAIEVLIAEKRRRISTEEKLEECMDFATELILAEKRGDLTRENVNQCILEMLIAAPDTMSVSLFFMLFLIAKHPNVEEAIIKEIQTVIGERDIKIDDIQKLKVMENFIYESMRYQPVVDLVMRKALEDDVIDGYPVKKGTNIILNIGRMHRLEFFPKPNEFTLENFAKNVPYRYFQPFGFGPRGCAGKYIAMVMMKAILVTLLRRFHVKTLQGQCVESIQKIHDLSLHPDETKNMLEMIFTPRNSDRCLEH

[4] = Inhibition of TNFalpha-activated NF-kappaB expressed in HEK293 cells by luciferase reporter gene assay; assay type: cell-based
[5] = molecular target: T1, Aromatase; conditions: 2 h, read-out: Imax
[6] = test system: RAW264.7; test: Antiinflammatory activity in mouse RAW264.7 cells assessed as inhibition of LPS-induced NO production at 40 uM preincubated for 30 mins before LPS challenge by Griess method
[7] = molecular target: NAD(P)H dehydrogenase [quinone] 1 (Mus musculus) (UniProt Q64669); test: Induction of QR1-mediated cytoprotective activity in mouse Hepa-1c1c7 cells at 50 uM assessed as cell survival; assay type: cell-based
[8] = test system: RAW264.7; test: Antiinflammatory activity in mouse RAW264.7 cells assessed as inhibition of LPS-induced NO production preincubated for 30 mins before LPS challenge measured after 24 hrs by Griess method; assay type: functional, cell-based
[9] = molecular target: NAD(P)H dehydrogenase [quinone] 1 (Mus musculus) (UniProt Q64669); test: Induction of QR1-mediated cytoprotective activity in mouse BPrc1 cells at 50 uM assessed as cell survival; assay type: cell-based
[10] = molecular target: NAD(P)H dehydrogenase [quinone] 1 (Mus musculus) (UniProt Q64669); test: Induction of QR1 activity in mouse TAOc1 mutant Hepa cells using MTT as substrate by spectrophotometry; assay type: cell-based
[11] = molecular target: NAD(P)H dehydrogenase [quinone] 1 (Mus musculus) (UniProt Q64669); test: Induction of QR1 activity in mouse BPrc1 cells using MTT as substrate by spectrophotometry; assay type: cell-based
[12] = molecular target: NAD(P)H dehydrogenase [quinone] 1 (Mus musculus) (UniProt Q64669); test: Induction of QR1-mediated cytoprotective activity in mouse TAOc1 mutant Hepa cells at 50 uM assessed as cell survival; assay type: cell-based
[13] = test system: HEK293; test: Inhibition of TNFalpha-activated NF-kappaB expressed in HEK293 cells at 50 uM by luciferase reporter gene assay; assay type: cell-based
[14] = molecular target: NAD(P)H dehydrogenase [quinone] 1 (Mus musculus) (UniProt Q64669); test: Induction of QR1 activity in mouse Hepa-1c1c7 cells using MTT as substrate by spectrophotometry; assay type: cell-based
Procedure, shortened: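 Mouse hepatoma Hepa 1c1c7 cells were incubated with compound, then permeabilised with digitonin. QR1 activity was read as MTT reduction to formazan at 595 nm, with crystal violet total protein run in parallel. Induction ratio is activity versus control; CD is the concentration doubling activity, derived only when the ratio is above 2.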

[15] = molecular target: T1, Aromatase; test: Ratio of trans-resveratrol IC50 to compound IC50 for human aromatase

Sequence of NAD(P)H dehydrogenase [quinone] 1 (Mus musculus) (Q64669 whole entry): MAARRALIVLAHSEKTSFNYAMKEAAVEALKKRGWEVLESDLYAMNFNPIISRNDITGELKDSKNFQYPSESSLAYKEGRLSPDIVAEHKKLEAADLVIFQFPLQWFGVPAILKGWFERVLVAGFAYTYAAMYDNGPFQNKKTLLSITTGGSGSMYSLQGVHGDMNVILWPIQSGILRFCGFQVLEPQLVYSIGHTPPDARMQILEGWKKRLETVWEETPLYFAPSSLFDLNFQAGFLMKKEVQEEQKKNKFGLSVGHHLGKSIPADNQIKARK

SMILES | IC50 [1] | inhibition [2] | IC50 [3] | IC50 [4] | inhibition at 50 µM [5] | inhibition at 40 µM [6] | Survival [7] | IC50 [8] | Survival [9] | CD [10] | CD [11] | Survival [12] | inhibition [13] | CD [14] | Ratio IC50 [15]
Oc1ccc(-c2nsc(-c3ccc(O)cc3)n2)cc1 | 4.7 µM | 3.4% | > 50 µM | 19.3 µM | 50.4% | 93.7% | 36.5% | 13.5 µM |  |  |  |  |  |  | 
Ic1ccccc1-c1nsc(-c2ccccc2I)n1 |  | 3.4% | > 50 µM |  | 39.4% | 30% | 48.8% | 30 µM | 95.1% | 6.3 µM | 8.1 µM | 69.8% |  |  | 
Oc1cccc(-c2nsc(-c3cccc(O)c3)n2)c1 |  |  | > 50 µM | 38.1 µM | 24.4% | 47.4% | 4% |  | 94.3% |  |  | 63.7% |  |  | 
Nc1ccc(-c2nsc(-c3ccc(N)cc3)n2)cc1 | 30.8 µM |  | 26.5 µM | 7.6 µM | 70.4% |  | 66.1% | 23.3 µM |  |  |  |  |  |  | 
COc1cccc(-c2nsc(-c3cccc(OC)c3)n2)c1 | 24.2 µM | -2.1% | > 50 µM | 0.4 µM | 26.6% | 17.6% | 63.7% |  | 97.1% |  |  | 76.3% | 93.9% | 4.03 µM | 
Cc1cc(Cl)ccc1-c1nsc(-c2ccc(Cl)cc2C)n1 | 39.5 µM | 3.7% | > 50 µM |  | 35.3% | 10.1% | 77.3% |  | 94.7% | 3.8 µM | 2.8 µM | 71% | 0% | 0.44 µM | 
Cc1ccc(Cl)cc1-c1nsc(-c2cc(Cl)ccc2C)n1 | 29 µM | 1.3% | > 50 µM |  | 22% | 25.9% | 37.9% |  | 91.5% | 2 µM | 4.4 µM | 80.2% | 29.7% | 0.47 µM | 
Cc1cccc(-c2nsc(-c3cccc(C)c3)n2)c1 | 22.1 µM | 1.9% | > 50 µM | 0.8 µM | 32.9% | 0.9% | 33.7% |  | 100% |  |  | 94.9% |  | 4 µM | 
c1ccc(-c2nsc(-c3ccccc3)n2)cc1 | 24.4 µM |  | > 50 µM | 47.4 µM | 60.2% | 55.7% | 50.3% |  | 77.8% | 18.6 µM | 49.7 µM | 85.9% |  |  | 
c1cc(-c2nsc(-c3ccncc3)n2)ccn1 |  | -35.6% | 0.8 µM |  | 98% | 0.9% | 86.6% |  |  |  |  |  | 7.2% |  | 30
c1cncc(-c2nsc(-c3cccnc3)n2)c1 |  |  | 0.2 µM |  | 97.2% | 1.3% | 73.5% |  | 87.8% |  |  | 71.6% | 30.9% | 53.1 µM | 125
